Results: ChEMBL document CHEMBL2407079, “Potent DGAT1 Inhibitors in the Benzimidazole Class with a Pyridyl-oxy-cyclohexanecarboxylic Acid Moiety” (ACS Med Chem Lett, 2013)
Values belong to the compound of their own block, whether it stands above or below them.

Experiments:
[1] = Ratio of drug uptake in ileum to blood of mouse at 3 mg/kg, po at 2 to 25 hrs; format: ADME, organism-based; set-up: dose 3 mg/kg, route oral
Summary of the method: (§1)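 Mice dosed orally at 3 mg/kg within a repeat lipid tolerance test. Drug levels (μM) measured in blood and in intestinal segments (duodenum, jejunum, ileum) at 2, 5 and 25 h after dosing. Tissue-to-blood ratio taken from the segment and blood concentrations at each time point.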

[2] = Ratio of drug uptake in jejunum to blood of mouse at 3 mg/kg, po at 2 to 25 hrs; format: ADME, organism-based; set-up: dose 3 mg/kg, route oral; summary of the method: as §1
[3] = Ratio of drug uptake in duodenum to blood of mouse at 3 mg/kg, po at 2 to 25 hrs; format: ADME, organism-based; set-up: dose 3 mg/kg, route oral; summary of the method: as §1
[4] = Biodistribution in mouse ileum at 3 mg/kg, po at 25 hrs; format: ADME, organism-based; set-up: dose 3 mg/kg, route oral; conditions: read-out: Drug uptake
Summary of the method: (§2)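 Mice, single oral dose of 3 mg/kg. Drug concentration (μM) determined in blood and in duodenum, jejunum and ileum segments at 2, 5 and 25 h.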

[5] = Biodistribution in mouse ileum at 3 mg/kg, po at 5 hrs; format: ADME, organism-based; set-up: dose 3 mg/kg, route oral; conditions: read-out: Drug uptake; summary of the method: as §2
[6] = Biodistribution in mouse ileum at 3 mg/kg, po at 2 hrs; format: ADME, organism-based; set-up: dose 3 mg/kg, route oral; conditions: read-out: Drug uptake; summary of the method: as §2
[7] = Biodistribution in mouse jejunum at 3 mg/kg, po at 25 hrs; format: ADME, organism-based; set-up: dose 3 mg/kg, route oral; conditions: read-out: Drug uptake; summary of the method: as §2
[8] = Biodistribution in mouse jejunum at 3 mg/kg, po at 5 hrs; format: ADME, organism-based; set-up: dose 3 mg/kg, route oral; conditions: read-out: Drug uptake; summary of the method: as §2
[9] = Biodistribution in mouse jejunum at 3 mg/kg, po at 2 hrs; format: ADME, organism-based; set-up: dose 3 mg/kg, route oral; conditions: read-out: Drug uptake; summary of the method: as §2
[10] = Biodistribution in mouse duodenum at 3 mg/kg, po at 25 hrs; format: ADME, organism-based; set-up: dose 3 mg/kg, route oral; conditions: read-out: Drug uptake; summary of the method: as §2
[11] = Biodistribution in mouse duodenum at 3 mg/kg, po at 5 hrs; format: ADME, organism-based; set-up: dose 3 mg/kg, route oral; conditions: read-out: Drug uptake; summary of the method: as §2
[12] = Biodistribution in mouse blood at 3 mg/kg, po at 25 hrs; format: ADME, organism-based; set-up: dose 3 mg/kg, route oral; conditions: whole blood, read-out: Drug uptake; summary of the method: as §2
[13] = Biodistribution in mouse duodenum at 3 mg/kg, po at 2 hrs; format: ADME, organism-based; set-up: dose 3 mg/kg, route oral; conditions: read-out: Drug uptake; summary of the method: as §2
[14] = Biodistribution in mouse blood at 3 mg/kg, po at 5 hrs; format: ADME, organism-based; set-up: dose 3 mg/kg, route oral; conditions: whole blood, read-out: Drug uptake; summary of the method: as §2
[15] = Biodistribution in mouse blood at 3 mg/kg, po at 2 hrs; format: ADME, organism-based; set-up: dose 3 mg/kg, route oral; conditions: whole blood, read-out: Drug uptake; summary of the method: as §2
Mus musculus [16] = assay: Reduction in triglyceride excursion in mouse at 3 mg/kg, po by lipid tolerance test; format: functional; set-up: scale not given: the % may be the effect or the level left
[17] = target: T1, Diacylglycerol O-acyltransferase 1 (Mus musculus, UniProt Q9Z2A7); assay: Inhibition of mouse DGAT1
T1 sequence (Q9Z2A7 whole entry): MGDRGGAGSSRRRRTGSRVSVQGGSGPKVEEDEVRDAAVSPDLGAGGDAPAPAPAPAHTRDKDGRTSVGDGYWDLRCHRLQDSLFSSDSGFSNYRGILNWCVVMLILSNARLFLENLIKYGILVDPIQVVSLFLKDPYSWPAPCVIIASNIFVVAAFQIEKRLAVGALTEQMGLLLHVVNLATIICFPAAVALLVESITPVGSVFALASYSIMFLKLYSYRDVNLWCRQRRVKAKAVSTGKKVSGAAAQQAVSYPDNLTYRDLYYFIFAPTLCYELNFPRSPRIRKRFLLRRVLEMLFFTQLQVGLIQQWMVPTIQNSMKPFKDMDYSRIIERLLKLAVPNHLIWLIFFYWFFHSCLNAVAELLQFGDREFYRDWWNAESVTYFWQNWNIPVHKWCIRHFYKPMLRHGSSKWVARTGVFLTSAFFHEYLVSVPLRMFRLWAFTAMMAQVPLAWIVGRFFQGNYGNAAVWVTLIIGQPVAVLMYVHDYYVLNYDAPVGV

[18] = target: T2, Diacylglycerol O-acyltransferase 1 (Homo sapiens, UniProt O75907); assay: Inhibition of human DGAT1
T2 sequence (O75907 whole entry): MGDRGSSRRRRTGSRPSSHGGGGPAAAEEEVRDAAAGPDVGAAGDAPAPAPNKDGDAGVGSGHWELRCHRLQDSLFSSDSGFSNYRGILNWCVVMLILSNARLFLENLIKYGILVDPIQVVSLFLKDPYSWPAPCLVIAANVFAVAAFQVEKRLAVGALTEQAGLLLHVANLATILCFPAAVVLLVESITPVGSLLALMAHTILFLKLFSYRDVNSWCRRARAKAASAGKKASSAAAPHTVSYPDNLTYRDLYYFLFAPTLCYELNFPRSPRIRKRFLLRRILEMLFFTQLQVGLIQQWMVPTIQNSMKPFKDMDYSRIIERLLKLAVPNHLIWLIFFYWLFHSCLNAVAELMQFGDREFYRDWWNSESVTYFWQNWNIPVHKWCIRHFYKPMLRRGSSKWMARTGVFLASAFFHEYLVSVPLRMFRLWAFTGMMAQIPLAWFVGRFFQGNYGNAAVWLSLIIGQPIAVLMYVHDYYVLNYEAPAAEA

[19] = Lipophilicity, log D of the compound by HPLC analysis; format: physicochemical
Rattus norvegicus [20] = assay: Dose normalized AUC in Sprague-Dawley rat at 1 mg/kg, iv and 2 mg/kg, po; format: ADME, organism-based; conditions: in vivo
Summary of the method: (§3)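 Sprague–Dawley rats; 1 mg/kg iv and 2 mg/kg p.o., both as solutions in EtOH/PEG400/water (10:50:40). Plasma AUC measured for the parent and, where applicable, for the epimerized metabolite formed in vivo.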

[21] = Half life in Sprague-Dawley rat at 1 mg/kg, iv; format: ADME, organism-based; set-up: dose 1 mg/kg, route intravenous; conditions: in vivo
Summary of the method: (§4)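 Sprague–Dawley rats; intravenous dose of 1 mg/kg given as a solution in EtOH/PEG400/water (10:50:40).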

[22] = Volume of distribution at steady state in Sprague-Dawley rat at 1 mg/kg, iv; format: ADME, organism-based; set-up: dose 1 mg/kg, route intravenous; conditions: in vivo, read-out: Vdss; summary of the method: as §4
[23] = Clearance in Sprague-Dawley rat at 1 mg/kg, iv; format: ADME, organism-based; set-up: dose 1 mg/kg, route intravenous; conditions: in vivo; summary of the method: as §4
[24] = Bioavailability in Sprague-Dawley rat at 1 mg/kg, iv; format: ADME, organism-based; conditions: in vivo; summary of the method: as §4
Mus musculus [25] = assay: Reduction in triglyceride excursion in mouse at 10 mg/kg, po measured at 18 hrs by lipid tolerance test; format: functional; set-up: scale not given: the % may be the effect or the level left
Summary of the method: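 Mouse lipid tolerance test. Oral dose of 10 mg/kg as a suspension in 0.5% methylcellulose; triglyceride reduction read at 18 h.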

Rattus norvegicus [26] = assay: AUC in Sprague-Dawley rat assessed as cis-4-(5-(5-fluoro-1H-benzo[d]imidazol-2-yl)-2,3'-bipyridin-6'-yloxy)cyclohexanecarboxylic acid at 2 mg/kg, po; format: ADME, organism-based, Plasma; set-up: dose 2 mg/kg, route oral; conditions: in vivo; summary of the method: as §3
[27] = AUC in Sprague-Dawley rat at 2 mg/kg, po; format: ADME, organism-based; set-up: dose 2 mg/kg, route oral; conditions: plasma; summary of the method: as §3

Compound: O=C(O)[C@H]1CC[C@@H](Oc2ccc(-c3ccc(-c4nc5ccccc5[nH]4)cn3)cn2)CC1
- Kp [1]: > 30
- Kp [2]: > 30
- Kp [3]: > 30
- concentration at 25 h [4]: 620 nM
- concentration at 5 h [5]: 1720 nM
- concentration at 2 h [6]: 3890 nM
- concentration at 25 h [7]: 3060 nM
- concentration at 5 h [8]: 6010 nM
- concentration at 2 h [9]: 5510 nM
- concentration at 25 h [10]: 1760 nM
- concentration at 5 h [11]: 8760 nM
- concentration at 25 h [12]: 10 nM
- concentration at 2 h [13]: 8320 nM
- concentration at 5 h [14]: 51 nM
- concentration at 2 h [15]: 114 nM
- Activity (Mus musculus [16]): 95%
- IC50 [17]: 8.1 nM
- IC50 [18]: 4 nM

Compound: COc1ccc2[nH]c(-c3ccc(-c4ccc(O[C@H]5CC[C@@H](C(=O)O)CC5)nc4)nc3)nc2n1
- IC50 [18]: 11 nM

Compound: O=C(O)C[C@H]1CC[C@H](c2ccc(-c3ccc(-c4nc5ccc(C(F)(F)F)cc5[nH]4)cn3)cc2)CC1
- IC50 [17]: 2.8 nM
- logD [19]: 1.97
- IC50 [18]: 3.5 nM

Compound: O=C(O)[C@H]1CC[C@H](Oc2ccc(-c3ccc(-c4nc5cc(C(F)(F)F)ccc5[nH]4)cn3)cn2)CC1
- Activity (Mus musculus [25]): 84%
- IC50 [17]: 4.4 nM
- logD [19]: 1.72
- IC50 [18]: 3 nM

Compound: N#Cc1ccc2nc(-c3ccc(-c4ccc(O[C@H]5CC[C@@H](C(=O)O)CC5)nc4)nc3)[nH]c2c1
- IC50 [17]: 36 nM
- IC50 [18]: 3.2 nM

Compound: O=C(O)[C@H]1CC[C@@H](Oc2ccc(-c3ccc(-c4nc5ccc(OC(F)(F)F)cc5[nH]4)cn3)cn2)CC1
- IC50 [17]: 4.6 nM
- IC50 [18]: 3.9 nM

Stronger by IC50 [18], values ahead:

- IC50 [17]: 1 nM
- logD [19]: 1.8
- IC50 [18]: 1.1 nM
Compound: O=C(O)C[C@H]1CC[C@H](c2ccc(-c3ccc(-c4nc5cc(Cl)ccc5[nH]4)cn3)cc2)CC1

- AUC/dose (Rattus norvegicus [20]): 2.4 µM·h/mg/kg
- half-life [21]: 3.7 h
- Vd [22]: 0.34 L/kg
- clearance [23]: 3 mL/min/kg
- bioavailability [24]: 19%
- IC50 [17]: 3.7 nM
- logD [19]: 1.42
- IC50 [18]: 2.1 nM
Compound: O=C(O)[C@H]1CC[C@@H](Oc2ccc(-c3ccc(-c4nc5ccc(Cl)cc5[nH]4)cn3)cn2)CC1
- Activity (Mus musculus [25]): 144%

- IC50 [17]: 4.3 nM
- IC50 [18]: 1.3 nM
Compound: O=C(O)[C@H]1CC[C@H](Oc2ccc(-c3ccc(-c4nc5cc(F)c(F)cc5[nH]4)cn3)cn2)CC1

- AUC (Rattus norvegicus [26]): 0.48 µM·h
- AUC [27]: 4.47 µM·h
- half-life [21]: 0.86 h
- Vd [22]: 0.46 L/kg
- clearance [23]: 4.2 mL/min/kg
- bioavailability [24]: 24%
- IC50 [17]: 8.1 nM
- IC50 [18]: 2.5 nM
Compound: O=C(O)[C@H]1CC[C@H](Oc2ccc(-c3ccc(-c4nc5ccc(F)cc5[nH]4)cn3)cn2)CC1
